ChEMBL document CHEMBL1770104, “Design, synthesis and antifungal activities of novel pyrrole alkaloid analogs” (Eur J Med Chem, 2011)
Converted amounts (≈) assume the structure as drawn.

What was measured:
[1] = tested on: Botryosphaeria berengeriana; experiment: Antimicrobial activity against Physalospora piricola at 50 ug/mL by mycelium growth rate method; assay type: functional
Procedure, shortened: (§1)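 Mycelium growth-rate assay with anthranilamide and fenpiclonil as controls. Colony diameter is measured once the mycelia have grown completely, and the inhibition rate is calculated from the diameters by formula.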

Fusarium graminearum [2] = experiment: Antimicrobial activity against Gibberella zeae at 50 ug/mL by mycelium growth rate method; assay type: functional
Procedure, shortened: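 Mycelium growth rate assay with anthranilamide and fenpiclonil as controls. Once mycelia had grown completely, the mycelial diameter was measured and the inhibition rate was calculated from it by formula.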

Alternaria solani [3] = experiment: Antimicrobial activity against Alternaria solani at 50 ug/mL by mycelium growth rate method; assay type: functional; procedure, shortened: as §1
Fusarium [4] = experiment: Antimicrobial activity against Fusarium […] at 50 ug/mL by mycelium growth rate method; assay type: functional; procedure, shortened: as §1
Mycosphaerella arachidis [5] = experiment: Antimicrobial activity against Cercospora arachidicola at 50 ug/mL by mycelium growth rate method; assay type: functional; procedure, shortened: as §1
Fusarium graminearum [6] = experiment: Antimicrobial activity against Gibberella zeae by mycelium growth rate method; assay type: functional, organism-based
[7] = tested on: Botryosphaeria berengeriana; experiment: Antimicrobial activity against Physalospora piricola by mycelium growth rate method; assay type: functional, organism-based; procedure, shortened: as §1
Mycosphaerella arachidis [8] = experiment: Antimicrobial activity against Cercospora arachidicola by mycelium growth rate method; assay type: functional, organism-based; procedure, shortened: as §1
Alternaria solani [9] = experiment: Antimicrobial activity against Alternaria solani by mycelium growth rate method; assay type: functional, organism-based; procedure, shortened: as §1
Fusarium [10] = experiment: Antimicrobial activity against Fusarium […] by mycelium growth rate method; assay type: functional, organism-based; procedure, shortened: as §1

Compound	inhibition at 50 µg/mL [1] [%]	inhibition at 50 µg/mL (Fusarium graminearum [2]) [%]	inhibition at 50 µg/mL (Alternaria solani [3]) [%]	inhibition at 50 µg/mL (Fusarium [4]) [%]	inhibition at 50 µg/mL (Mycosphaerella arachidis [5]) [%]	EC50 (Fusarium graminearum [6]) [mg/L]	EC50 [7] [mg/L]	EC50 (Mycosphaerella arachidis [8]) [mg/L]	EC50 (Alternaria solani [9]) [mg/L]	EC50 (Fusarium [10]) [mg/L]
N#Cc1cccc(CONC(=O)c2cc(Br)c(Br)[nH]2)c1	25.3	8.8	21.1	18	35.7					
N#Cc1ccc(CONC(=O)c2cc(Br)c(Br)[nH]2)cc1	48.1	20.6	31.6	19	35					
O=C(NOCc1ccc([N+](=O)[O-])cc1)c1cc(Br)c(Br)[nH]1	16.7	13	26.7	17.6	18.8					
CO/C=C(/C(=O)OC)c1ccccc1CONC(=O)c1cc(Br)c(Br)[nH]1	13.6	0	52.4	6.7	26.7					
C#CCOc1ccc(CONC(=O)c2ccc[nH]2)cc1OC	100	9.1	35.3	16.7	20	> 50	4.5 (≈ 15 µM)	> 50	> 50	> 50
O=C(NOCc1ccc(F)cc1)c1ccc[nH]1	6.2	7	0	0	12					
CO/C=C(/C(=O)OC)c1ccccc1CONC(=O)c1ccc[nH]1	16.1	8.5	0	0	13.3					
C#CCOc1ccc(CONC(=O)c2[nH]c(Br)c(Br)c2Br)cc1OC	25.8	9.1	11.8	22.2	33.3					
O=C(NOCc1ccc(F)cc1)c1[nH]c(Br)c(Br)c1Br	18.5	15.5	19.2	8.3	28					
CO/C=C(/C(=O)OC)c1ccccc1CONC(=O)c1[nH]c(Br)c(Br)c1Br	25	13.6	5.9	27.8	26.7					
C#CCOc1ccc(CONC(=O)c2cc(Cl)c(Cl)[nH]2)cc1OC	6.2	21.1	42.3	0	44					
O=C(NOCc1ccc(F)cc1)c1cc(Cl)c(Cl)[nH]1	18.5	19.5	30.8	22.2	16					
CO/C=C(/C(=O)OC)c1ccccc1CONC(=O)c1cc(Cl)c(Cl)[nH]1	24.7	21.1	42.3	8.3	40					
C#CCOc1ccc(CON(C)C(=O)c2ccc[nH]2)cc1OC	5.8	0	13.3	31.6	19.2					
C#CCOc1ccc(CON(C)C(=O)c2cccn2C)cc1OC	6	20	16.7	31.6	7.7					
C#CCOc1ccc(CONC(=O)c2cc(Br)c(Br)[nH]2)cc1OC	90	8.7	64.9	47.1	56.3	> 50	9.78 (≈ 21.3 µM)	24.4 (≈ 53.2 µM)	20 (≈ 43.7 µM)	> 50

Compound	inhibition at 50 µg/mL [1] [%]	inhibition at 50 µg/mL (Fusarium graminearum [2]) [%]	inhibition at 50 µg/mL (Alternaria solani [3]) [%]	inhibition at 50 µg/mL (Fusarium [4]) [%]	inhibition at 50 µg/mL (Mycosphaerella arachidis [5]) [%]	EC50 (Fusarium graminearum [6]) [mg/L]	EC50 [7] [mg/L]	EC50 (Mycosphaerella arachidis [8]) [mg/L]	EC50 (Alternaria solani [9]) [mg/L]	EC50 (Fusarium [10]) [mg/L]
COc1ccc(CONC(=O)c2cc(Br)c(Br)[nH]2)cc1OC	50	4.6	73.3	41.2	60					
O=C(NOCc1ccc2c(c1)OCO2)c1cc(Br)c(Br)[nH]1	18.5	14.7	31.6	23.8	75					
O=C(NOCc1ccccc1)c1cc(Br)c(Br)[nH]1	40.9	9.1	66.7	40	53.3					
O=C(NOCc1ccccc1F)c1cc(Br)c(Br)[nH]1	27.3	18.2	76.2	41.2	50.3					
O=C(NOCc1cccc(F)c1)c1cc(Br)c(Br)[nH]1	40.9	4.5	61.9	40.8	54					
O=C(NOCc1ccc(F)cc1)c1cc(Br)c(Br)[nH]1	55.1	21.7	66.5	58	62.5					
O=C(NOCc1ccccc1Cl)c1cc(Br)c(Br)[nH]1	13.4	13.6	19	0	20					
O=C(NOCc1cccc(Cl)c1)c1cc(Br)c(Br)[nH]1	38.9	17.4	66.7	47	80					
O=C(NOCc1ccc(Cl)nc1)c1cc(Br)c(Br)[nH]1	37	0	5.3	23.8	28.6					
O=C(NOCc1ccc(Cl)cc1Cl)c1cc(Br)c(Br)[nH]1	33.3	11.8	21.1	33.3	35.7					
O=C(NOCc1ccc(Cl)c(Cl)c1)c1cc(Br)c(Br)[nH]1	27.8	17.4	40	23.5	43.8					
O=C(NOCc1ccc(Br)cc1)c1cc(Br)c(Br)[nH]1	33.3	2.9	31.6	4.8	50					
N#Cc1ccccc1CONC(=O)c1cc(Br)c(Br)[nH]1	14.8	14.7	10.5	14	14.3					
NC(=O)c1ccccc1N [ANTHRANILAMIDE]	43.2	38	42.3	27.8	52					
N#Cc1c[nH]cc1-c1cccc(Cl)c1Cl [FENPICLONIL]	100	100	100	18	100	1.71 (≈ 7.21 µM)	0.8 (≈ 3.37 µM)	0.38 (≈ 1.6 µM)	0.55 (≈ 2.32 µM)	> 50
